Active and inactive are the calls of the source. The calls are words filed in the database; no cut-off is given here.
What was measured:
[1] = molecular target: T1, Proteasome component C5 (Homo sapiens) (UniProt P20618); assay: Inhibition of caspase-like activity of 20S proteasome in imatinib-resistant human SUP-B15 cells at 4 nM to 25 uM using Z-nLPnLD-aminoluciferin as substrate after 2 hrs by proteasome-Glo assay; format: cell-based
T1 sequence (whole entry): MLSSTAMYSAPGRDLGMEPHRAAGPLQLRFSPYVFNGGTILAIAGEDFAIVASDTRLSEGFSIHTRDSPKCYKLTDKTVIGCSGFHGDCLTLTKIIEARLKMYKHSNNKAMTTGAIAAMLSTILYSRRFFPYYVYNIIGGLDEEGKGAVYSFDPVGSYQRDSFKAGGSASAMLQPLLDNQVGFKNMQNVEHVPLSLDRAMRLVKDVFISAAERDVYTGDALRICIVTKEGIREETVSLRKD

KCL-22 [2] = assay: Cytotoxicity against human KCL22 cells after 72 hrs by CellTiter-Glo luminescent cell viability assay; format: functional, cell-based; conditions: KCL-22, 72 h
Summary of the method: (§1)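 Inhibitors dispensed in increasing concentrations (50 nM–25 μM) and cells exposed 72 h. Viability read by ATP-dependent luminescence (CellTiter-Glo). Raw data normalized to controls. IC50 obtained by sigmoid dose–response fit with non-linear regression.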

[3] = molecular target: Proteasome Macropain subunit (Homo sapiens) (UniProt P49721); assay: Inhibition of trypsin-like activity of 20S proteasome in human HL60 cells at 4 nM to 25 uM using Z-LRR-aminoluciferin as substrate after 2 hrs by proteasome-Glo assay; format: cell-based
KCL-22 [4] = assay: Cytotoxicity against imatinib-resistant human KCL22 cells after 72 hrs by CellTiter-Glo luminescent cell viability assay; format: functional, cell-based; conditions: KCL-22, 72 h; summary of the method: as §1
SEM cells [5] = assay: Inhibition of HDAC6/chymotrypsin-like activity of 20S proteasome in human SEM cells assessed as increase in BIP protein expression at 0.1 to 10 uM after 18 hrs by Western blot assay; format: cell-based
Summary of the method: (§2)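 Cells treated 18 h at indicated concentrations; lysates analysed by western blot for heat shock (Grp94, HSP70, HSP40, HSP27), UPR (BIP, ATF4, ATF6, pJNK) and autophagy (LC3B, p62) proteins.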

SEM cells [6] = assay: Induction of early differentiation of human SEM cells assessed as increase in CD14 expression at IC50 to 2 times IC50 after 72 hrs by FACS analysis; format: functional, cell-based
Summary of the method: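 Surface CD11b and CD14 measured by FACS using fluorochrome-coupled monoclonal antibodies with matched isotype controls, after treatment in liquid medium.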

SEM cells [7] = assay: Antiproliferative activity against human SEM cells at IC50 to 2 times IC50 after 24 to 72 hrs by trypan exclusion method; format: functional, cell-based
[8] = molecular target: T2, Protein deacetylase HDAC6 (Homo sapiens) (UniProt Q9UBN7); assay: Inhibition of HDAC6 in human HL60 cells assessed as increase in acetyl-alpha tubulin expression at 0.1 to 10 uM after 24 hrs by immunoblot assay; format: cell-based
T2 sequence (whole entry): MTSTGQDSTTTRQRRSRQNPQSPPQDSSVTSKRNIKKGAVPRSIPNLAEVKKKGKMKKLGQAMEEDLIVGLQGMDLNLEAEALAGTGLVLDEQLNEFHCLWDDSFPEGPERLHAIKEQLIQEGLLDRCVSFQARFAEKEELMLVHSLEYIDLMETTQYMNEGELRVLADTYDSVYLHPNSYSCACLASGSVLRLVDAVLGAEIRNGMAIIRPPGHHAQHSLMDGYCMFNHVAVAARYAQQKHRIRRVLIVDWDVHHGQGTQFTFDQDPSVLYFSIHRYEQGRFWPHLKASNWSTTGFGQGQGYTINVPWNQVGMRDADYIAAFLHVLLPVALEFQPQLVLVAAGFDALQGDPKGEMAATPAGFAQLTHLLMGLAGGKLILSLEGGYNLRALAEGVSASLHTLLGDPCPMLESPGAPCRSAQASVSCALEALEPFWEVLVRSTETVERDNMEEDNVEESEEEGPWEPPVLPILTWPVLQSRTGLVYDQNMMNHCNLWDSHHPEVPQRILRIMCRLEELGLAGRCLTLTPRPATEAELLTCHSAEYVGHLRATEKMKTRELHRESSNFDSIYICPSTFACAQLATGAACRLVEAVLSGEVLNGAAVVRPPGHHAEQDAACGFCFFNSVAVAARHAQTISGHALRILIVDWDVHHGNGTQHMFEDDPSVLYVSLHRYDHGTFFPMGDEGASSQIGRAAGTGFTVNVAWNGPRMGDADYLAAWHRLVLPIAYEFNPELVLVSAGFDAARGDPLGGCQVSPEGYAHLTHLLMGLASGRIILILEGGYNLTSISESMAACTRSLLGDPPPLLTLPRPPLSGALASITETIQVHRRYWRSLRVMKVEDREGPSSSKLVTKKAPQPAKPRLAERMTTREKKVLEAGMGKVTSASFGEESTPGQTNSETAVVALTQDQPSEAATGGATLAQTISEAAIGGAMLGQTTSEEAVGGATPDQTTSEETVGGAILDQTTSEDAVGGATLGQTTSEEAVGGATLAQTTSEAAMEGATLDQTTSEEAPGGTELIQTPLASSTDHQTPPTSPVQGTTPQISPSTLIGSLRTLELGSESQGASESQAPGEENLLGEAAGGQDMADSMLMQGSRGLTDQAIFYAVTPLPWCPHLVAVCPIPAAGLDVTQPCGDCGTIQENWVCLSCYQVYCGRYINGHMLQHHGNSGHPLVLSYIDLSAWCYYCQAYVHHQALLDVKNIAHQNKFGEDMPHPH
Summary of the method: (§3)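 Cells exposed for 24 h at indicated concentrations; lysates immunoblotted for acetyl-α-tubulin, acetyl-histone H3, PARP, with GAPDH as loading control.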

[9] = molecular target: T2, Protein deacetylase HDAC6 (Homo sapiens); assay: Inhibition of HDAC6 in human SEM cells assessed as increase in acetyl-histone H3 expression at 0.1 to 10 uM after 24 hrs by immunoblot assay; format: cell-based; summary of the method: as §3
[10] = molecular target: T3, Proteasome Macropain subunit MB1 (Homo sapiens, UniProt P28074); assay: Inhibition of chymotrypsin-like activity of 20S proteasome in human HL60 cells using Suc-LLVY aminoluciferin as substrate after 2 hrs by proteasome-Glo assay; format: cell-based
T3 sequence (P28074 whole entry): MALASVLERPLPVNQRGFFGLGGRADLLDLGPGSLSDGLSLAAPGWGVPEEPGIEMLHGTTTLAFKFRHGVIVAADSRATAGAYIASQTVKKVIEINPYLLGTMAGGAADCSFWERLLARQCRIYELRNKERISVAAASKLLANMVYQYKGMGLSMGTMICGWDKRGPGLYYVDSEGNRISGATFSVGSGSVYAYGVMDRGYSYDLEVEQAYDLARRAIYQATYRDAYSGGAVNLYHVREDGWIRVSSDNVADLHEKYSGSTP

SEM cells [11] = assay: Inhibition of HDAC6/chymotrypsin-like activity of 20S proteasome in human SEM cells assessed as increase in Grp94 protein expression at 0.1 to 10 uM after 18 hrs by Western blot assay; format: cell-based; summary of the method: as §2
SEM cells [12] = assay: Cytotoxicity against human SEM cells after 72 hrs by CellTiter-Glo luminescent cell viability assay; format: functional, cell-based; summary of the method: as §1
[13] = molecular target: Histone deacetylase 3/Nuclear receptor corepressor 2 (HDAC3/NCoR2) (Homo sapiens, UniProt O15379); format: ADME, cell-based
Histone deacetylase 3/Nuclear receptor corepressor 2 (HDAC3/NCoR2), sequence (O15379 whole entry): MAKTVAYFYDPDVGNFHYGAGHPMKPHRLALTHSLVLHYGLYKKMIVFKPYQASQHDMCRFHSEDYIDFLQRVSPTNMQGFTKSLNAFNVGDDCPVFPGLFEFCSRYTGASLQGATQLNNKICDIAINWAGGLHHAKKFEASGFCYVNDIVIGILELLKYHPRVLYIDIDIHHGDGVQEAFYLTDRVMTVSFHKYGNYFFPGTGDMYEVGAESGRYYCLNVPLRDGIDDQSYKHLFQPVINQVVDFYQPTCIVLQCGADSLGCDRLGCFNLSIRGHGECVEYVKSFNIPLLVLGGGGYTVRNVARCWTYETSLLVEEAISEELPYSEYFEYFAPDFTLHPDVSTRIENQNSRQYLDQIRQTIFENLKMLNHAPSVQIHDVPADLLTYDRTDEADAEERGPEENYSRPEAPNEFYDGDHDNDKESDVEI
Histone deacetylase 3/Nuclear receptor corepressor 2 (HDAC3/NCoR2), sequence (Q9Y618 whole entry, further chain): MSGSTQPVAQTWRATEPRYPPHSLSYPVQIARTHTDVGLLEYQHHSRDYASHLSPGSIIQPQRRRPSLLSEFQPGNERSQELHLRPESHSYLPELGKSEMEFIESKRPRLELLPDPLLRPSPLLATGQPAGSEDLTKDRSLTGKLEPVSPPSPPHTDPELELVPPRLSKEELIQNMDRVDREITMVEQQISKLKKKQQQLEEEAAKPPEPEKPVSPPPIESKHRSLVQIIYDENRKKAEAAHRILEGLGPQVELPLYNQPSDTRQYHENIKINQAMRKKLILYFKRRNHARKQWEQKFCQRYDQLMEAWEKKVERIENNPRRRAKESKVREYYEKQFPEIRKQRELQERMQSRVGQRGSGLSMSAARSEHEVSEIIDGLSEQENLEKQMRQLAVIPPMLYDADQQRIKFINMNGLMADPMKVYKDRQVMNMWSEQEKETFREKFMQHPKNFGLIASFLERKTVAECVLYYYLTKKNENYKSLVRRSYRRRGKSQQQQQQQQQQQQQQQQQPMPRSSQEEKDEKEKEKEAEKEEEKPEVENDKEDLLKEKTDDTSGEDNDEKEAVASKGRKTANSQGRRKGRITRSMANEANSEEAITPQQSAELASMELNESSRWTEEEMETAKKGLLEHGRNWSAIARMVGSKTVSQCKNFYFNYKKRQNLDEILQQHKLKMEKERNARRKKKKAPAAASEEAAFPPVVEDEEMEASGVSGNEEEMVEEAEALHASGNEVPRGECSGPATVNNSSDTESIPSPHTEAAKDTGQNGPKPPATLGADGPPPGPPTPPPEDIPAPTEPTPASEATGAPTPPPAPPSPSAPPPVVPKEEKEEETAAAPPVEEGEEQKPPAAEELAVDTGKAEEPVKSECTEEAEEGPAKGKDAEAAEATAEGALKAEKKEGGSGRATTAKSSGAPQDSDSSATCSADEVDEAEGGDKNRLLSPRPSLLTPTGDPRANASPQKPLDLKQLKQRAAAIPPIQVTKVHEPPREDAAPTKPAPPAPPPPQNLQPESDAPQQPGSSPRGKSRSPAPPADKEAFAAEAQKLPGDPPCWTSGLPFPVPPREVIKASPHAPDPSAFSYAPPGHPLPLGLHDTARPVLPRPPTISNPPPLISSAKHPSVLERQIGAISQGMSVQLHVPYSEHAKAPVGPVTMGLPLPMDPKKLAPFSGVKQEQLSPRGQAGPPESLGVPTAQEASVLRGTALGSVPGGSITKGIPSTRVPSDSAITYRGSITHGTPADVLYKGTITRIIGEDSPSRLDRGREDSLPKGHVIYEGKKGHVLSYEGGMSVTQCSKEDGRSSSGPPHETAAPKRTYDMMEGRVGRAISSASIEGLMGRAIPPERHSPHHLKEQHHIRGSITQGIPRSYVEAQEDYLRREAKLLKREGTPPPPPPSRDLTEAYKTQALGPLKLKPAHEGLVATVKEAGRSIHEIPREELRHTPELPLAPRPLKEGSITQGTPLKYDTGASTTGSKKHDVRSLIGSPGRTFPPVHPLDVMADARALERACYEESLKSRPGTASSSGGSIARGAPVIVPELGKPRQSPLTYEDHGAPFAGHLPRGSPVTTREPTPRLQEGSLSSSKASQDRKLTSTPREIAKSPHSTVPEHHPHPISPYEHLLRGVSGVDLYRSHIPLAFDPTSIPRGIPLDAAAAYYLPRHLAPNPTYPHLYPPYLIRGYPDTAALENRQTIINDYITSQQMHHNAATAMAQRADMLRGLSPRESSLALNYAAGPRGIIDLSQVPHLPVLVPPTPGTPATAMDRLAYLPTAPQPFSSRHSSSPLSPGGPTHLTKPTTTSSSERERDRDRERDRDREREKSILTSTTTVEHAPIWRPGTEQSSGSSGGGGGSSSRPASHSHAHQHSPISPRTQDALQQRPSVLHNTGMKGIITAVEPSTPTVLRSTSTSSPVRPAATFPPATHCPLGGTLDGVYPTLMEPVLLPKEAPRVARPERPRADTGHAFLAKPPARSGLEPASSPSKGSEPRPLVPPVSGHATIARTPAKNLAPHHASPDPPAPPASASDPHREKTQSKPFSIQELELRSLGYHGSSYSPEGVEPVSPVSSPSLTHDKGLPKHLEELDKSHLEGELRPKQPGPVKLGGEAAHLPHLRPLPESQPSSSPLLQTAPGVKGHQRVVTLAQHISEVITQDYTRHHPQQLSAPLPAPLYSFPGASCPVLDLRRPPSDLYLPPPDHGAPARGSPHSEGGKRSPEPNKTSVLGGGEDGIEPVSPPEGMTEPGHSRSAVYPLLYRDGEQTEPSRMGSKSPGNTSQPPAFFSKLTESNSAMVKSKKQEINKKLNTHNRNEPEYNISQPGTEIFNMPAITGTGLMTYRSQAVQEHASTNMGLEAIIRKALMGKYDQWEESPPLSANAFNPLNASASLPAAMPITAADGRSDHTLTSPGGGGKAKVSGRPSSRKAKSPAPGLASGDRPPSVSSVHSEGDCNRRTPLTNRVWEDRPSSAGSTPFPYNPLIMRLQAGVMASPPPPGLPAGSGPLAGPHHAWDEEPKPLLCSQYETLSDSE

Proteasome Macropain subunit (Homo sapiens), sequence (P49721 whole entry): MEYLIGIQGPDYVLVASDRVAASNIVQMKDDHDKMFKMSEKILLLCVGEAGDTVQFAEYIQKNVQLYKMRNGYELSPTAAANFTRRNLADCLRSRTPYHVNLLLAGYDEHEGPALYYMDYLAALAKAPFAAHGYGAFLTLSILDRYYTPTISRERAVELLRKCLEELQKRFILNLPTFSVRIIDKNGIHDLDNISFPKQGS

inhibition [1]: inactive | inhibition [3]: inactive | inhibition [8]: Active | inhibition [9]: Active | IC50 [10]: 260 nM | IC50 [13]: 15 µM
SMILES: C[C@H](NC(=O)[C@H](CC(=O)NCC(C)(C)C)NC(=O)c1ccc(C(=O)NO)cc1)C(=O)NCc1ccccc1
IC50 (KCL-22 [2]): 3.14 µM | IC50 (KCL-22 [4]): 2580 nM | inhibition (SEM cells [5]): Active | Activity (SEM cells [6]): Active | Activity (SEM cells [7]): Active | inhibition (SEM cells [11]): Active | IC50 (SEM cells [12]): 890 nM
